CHOP UPR activ – activators of apoptotic CHOP UPR arm, primary screen, cell-based, CHO-CHOP luciferase reporter, luminescence, uHTS; UPR activation; percent of tunicamycin response over DMSO baseline; hit rate 0.34% among 330,000; activation, % at 10 µM;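 active = at 10 µM dose, activation of 40% or more, normalized to positive control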
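Evaluation: % reporter activation, DMSO baseline versus tunicamycin full activation; System: CHO-CHOP luciferase reporter cell line; Input: 500 cells/well; Incubation: 6 h compound treatment, 37 °C; Measured by: Steady-Glo luciferase luminescence; Dosing: one dose, 10 µM in 0.5% DMSO; Buffer or medium: F12 medium, 10% FBS; Benchmarks: positive tunicamycin 10 µg/mL, negative DMSO alone.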
CHOP inh – inhibitors of CHOP promoter induction, primary screen, cell-based, unfolded protein response, luciferase reporter; CHO-K1 CHOP-promoter luciferase, tunicamycin-induced, 15-18 h; inhibition, % at 10 µM; hit rate 3.8% among 220,000;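 active = compounds that reduced the stress-induced luciferase reporter signal by more than about 70% of percent inhibition, limit read from the data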
p97 ATPase inh – inhibitors of human p97 ATPase, primary screen, biochemical; AID 1481, 2009; Transitional endoplasmic reticulum ATPase (Homo sapiens), P55072; hit rate 0.42% among 220,000; recombinant p97 ATPase, Kinase-Glo ATP luminescence, 3 h; inhibition, % at 8 µM; in the data active = inhibition above about 15%
Target sequence (P55072 whole entry, looked up): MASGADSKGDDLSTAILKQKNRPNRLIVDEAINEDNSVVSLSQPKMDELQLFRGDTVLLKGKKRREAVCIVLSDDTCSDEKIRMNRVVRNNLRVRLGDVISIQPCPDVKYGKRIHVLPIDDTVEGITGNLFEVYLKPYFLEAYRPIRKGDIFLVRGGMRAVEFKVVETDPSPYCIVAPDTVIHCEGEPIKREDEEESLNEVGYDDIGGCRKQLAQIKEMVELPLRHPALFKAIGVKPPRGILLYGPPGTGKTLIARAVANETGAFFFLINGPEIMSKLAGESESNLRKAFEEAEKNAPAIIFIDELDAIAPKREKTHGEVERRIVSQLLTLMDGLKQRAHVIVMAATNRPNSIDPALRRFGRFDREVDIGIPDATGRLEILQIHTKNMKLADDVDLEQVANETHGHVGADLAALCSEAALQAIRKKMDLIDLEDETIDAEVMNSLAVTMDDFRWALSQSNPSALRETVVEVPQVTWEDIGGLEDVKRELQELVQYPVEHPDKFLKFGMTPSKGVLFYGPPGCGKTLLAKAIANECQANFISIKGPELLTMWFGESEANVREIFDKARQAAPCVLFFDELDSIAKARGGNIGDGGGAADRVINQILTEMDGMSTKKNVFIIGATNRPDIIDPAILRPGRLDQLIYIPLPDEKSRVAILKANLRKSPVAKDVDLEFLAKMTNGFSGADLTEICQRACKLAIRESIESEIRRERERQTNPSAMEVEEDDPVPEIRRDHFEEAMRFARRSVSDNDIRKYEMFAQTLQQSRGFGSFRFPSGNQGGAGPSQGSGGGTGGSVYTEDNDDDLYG
UPR XBP1 act – activators of adaptive XBP1 UPR arm, primary screen, cell-based, CHO-XBP1 luciferase reporter, luminescence, uHTS; AID 463104, 2010; IRE1-XBP1 UPR activation; percent of tunicamycin response, DMSO as zero; hit rate 0.33% among 330,000; activation, % at 20 µM;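 active = versus positive control, 20 µM dose yields 30% or more activation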
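Material: CHO cell line with stable XBP1 luciferase reporter; schedule: 16-18 h cell attachment at 37 °C, then 6 h compound exposure; signal: glow luminescence from Steady-Glo reagent; medium: serum-containing F12 medium, 10% FBS; benchmarks: tunicamycin 10 µg/mL and vehicle-only wells; read-out: percent activation relative to tunicamycin reference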
HCV NS3 hel inh – inhibitors of HCV NS3 helicase, primary screen, biochemical, Cy5 molecular beacon fluorescence | Hepatitis C virus NS3 helicase | NS3 helicase DNA unwinding | hit rate 0.56% among 290,000 | inhibition, % at 10.9 µM;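 active = inhibition above the mean of all tested compounds plus 3 SD, set per campaign, cut at about 35% in these data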
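Compound dosing – single dose, 10.9 µM nominal final, DMSO 0.8% final · System – NS3 helicase fragment of HCV · Buffer or medium – MOPS pH 6.5, MgCl2, DTT, Tween20, BSA · Signal – Cy5 beacon fluorescence read at start and 1 h · Also added – annealed dual-labelled DNA beacon duplex, ATP-started · Schedule – 1 h at 25 °C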
M18AAP inhibitor – PfM18AAP inhibitors, malaria aminopeptidase, primary screen, biochemical, QFRET, recombinant enzyme. M18 aspartyl aminopeptidase (Plasmodium falciparum 3D7). H-Glu-NHMec fluorogenic cleavage. inhibition, % at 7.35 µM. hit rate 1.2% among 290,000;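 active = inhibition above the campaign mean inhibition over all tested compounds plus 3 SD, cut at about 28% in these data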
Each line names hits and unclear results; the compound was inactive in the other large screens. In the library only some 4.5% were active in any assay of this set; here they are far more common.

COC(=O)c1cc(Cn2nc(C(=O)O)c3ccccc3c2=O)oc1C	none (no result: CHOP inh, p97 ATPase inh)
C=CCSc1nnc2n(CCc3ccccc3)c(=O)c3c4c(sc3n12)COC(C)(C)C4	CHOP inh 71
Cc1cccc(N2N=C(C(=O)N3Cc4ccccc4CC3C(N)=O)CCC2=O)c1 (stereo unspecified)	none (no result: CHOP inh, p97 ATPase inh, HCV NS3 hel inh, M18AAP inhibitor)
CCCN1C/C(=C/c2cccc([N+](=O)[O-])c2)C(=O)/C(=C/c2cccc([N+](=O)[O-])c2)C1	CHOP inh 100 (no result: CHOP UPR activ, UPR XBP1 act)
OCCC1CN(Cc2cccc3nonc23)CCN1C1CCCCC1 (stereo unspecified)	none
Cc1ccc(Cl)cc1NC(=O)Cn1c(C)csc1=O	none (no result: CHOP inh, p97 ATPase inh, HCV NS3 hel inh, M18AAP inhibitor)
O=C(O)c1ccccc1C(=O)Nc1ccc(Oc2cccc3ccccc23)cc1	CHOP inh 77.9 (no result: CHOP UPR activ, UPR XBP1 act)
CCOc1ccc(NS(=O)(=O)c2ccc(NS(C)(=O)=O)cc2)cc1	none
Cc1nc(SCC(=O)NCc2ccccc2)c2oc3ccccc3c2n1	CHOP inh 72.3
COCCn1c(SCCN2CCOCC2)nc2c1c(=O)[nH]c(=O)n2C	M18AAP inhibitor 30
CCN1C(=O)[C@H]2[C@@H](c3ccc(-c4ccc(C(C)=O)cc4)cc3)N[C@@](C)(C(=O)OC)[C@H]2C1=O	none (no result: CHOP inh, p97 ATPase inh, HCV NS3 hel inh, M18AAP inhibitor)
Cc1ccccc1Nc1nc(N)nc(-c2oc3ccccc3c2C)n1	none
Cc1nnc2c(NCCc3ccccc3)nc3ccccc3n12	none (no result: CHOP inh, p97 ATPase inh)
CCCCCCCCNC(=O)/C(C#N)=C/c1ccc2c(c1)OCCO2	none
O=C(Nc1ccncc1)C1COc2ccccc2O1 (stereo unspecified)	none
CCOC(=O)C1=NN(c2ccc(Cl)cc2)C(=O)C1	none
Cc1ccc(-c2nnn(CC(=O)N(CC(=O)NC3CCCCC3)c3ccccc3F)n2)o1	none (no result: CHOP inh, p97 ATPase inh)
COc1cc(/C=C/C(=O)N2CCN(C(=O)/C=C/c3cc(OC)c(OC)c(OC)c3)CC2)cc(OC)c1OC	none (no result: CHOP inh, p97 ATPase inh)
O=C(CSc1nc(-c2ccccc2)c(-c2ccccc2)o1)Nc1nncs1	CHOP inh 71.6
O=C(c1ccccc1)c1nn(-c2ccc(Cl)cc2)c(=O)cc1C(F)(F)F	CHOP inh 89.8
Cc1ccc(C(=O)Nc2ccc(C(=O)N/N=C/c3c[nH]c4ccccc34)cc2)cc1	none
O=C(COc1cccc(Cl)c1)N/N=C\c1cc2ccccc2nc1Cl	CHOP inh 77.6
CCn1c(C)cc(/C=C2/SC(=O)N(CC(=O)N3CCCC3)C2=O)c1C	none (no result: CHOP inh, p97 ATPase inh)
Cc1cccc(NC(=O)c2nc[nH]c2C(=O)N[C@@H](C)C(=O)OC(C)(C)C)c1	CHOP inh 86 (no result: p97 ATPase inh, HCV NS3 hel inh, M18AAP inhibitor)
O=C(NNc1ncnc2sccc12)c1ccc(Cl)cc1	M18AAP inhibitor 28
COc1ccc(C(=O)OC(C)C(=O)NC2CCCc3ccccc32)cc1OC (stereo unspecified)	none (no result: CHOP inh, p97 ATPase inh, HCV NS3 hel inh, M18AAP inhibitor)
Nc1nccc(-c2ccc(-n3cnc4ccccc43)cc2)n1	none
CCCC(=O)n1nc(-c2ccc(Cl)cc2)nc1SC	CHOP inh 78.0
Cc1cccc2sc(NC(=O)CN(C)S(=O)(=O)c3cccs3)nc12	none
O=C(N/N=C/c1ccc2c(c1)OCO2)c1sc2cc(Cl)ccc2c1Cl	none
Fc1ccc(Oc2nccc(-c3ccc(Cl)cc3)n2)cc1	CHOP inh 81.0
Cc1ccccc1CC1(CO)CCCN(Cc2nc(-c3cccs3)oc2C)C1 (stereo unspecified)	none
CC(/C=N/n1c(-c2ccc(Cl)cc2)n[nH]c1=S)=C\c1ccco1	CHOP inh 95
Cc1ccc(NC(=O)COC(=O)c2ccccc2Nc2ccccc2)cc1	CHOP inh 76.9
Cc1cc(=O)[nH]c2cc(O)ccc12	none
O=C(CSc1cccc(C(F)(F)F)c1)NC(=O)NCc1ccco1	CHOP inh 82
c1ccc(-c2nnc(C(c3ccccc3)c3ccccc3)o2)cc1	none
Cc1[nH]c2ccccc2c1-c1nc(-c2ccc(Cl)cc2)nnc1-c1ccccc1	CHOP inh 76
Cc1ccc(C(=O)NCCNC(=O)c2cccnc2)cc1	none (no result: CHOP inh, p97 ATPase inh)
Cc1cc(SCC(=O)N/N=C/c2ccc(O)cc2O)c(C)cc1Br	CHOP inh 88
CCC(C)N(C(=O)CN1C(=O)NC2(CCc3ccccc32)C1=O)C1CCS(=O)(=O)C1 (stereo unspecified)	none (no result: CHOP inh, p97 ATPase inh, HCV NS3 hel inh, M18AAP inhibitor)
O=C(Nc1ccccc1)c1cc2ccc3ccccc3c2s1	none
COc1ccc(NC(=O)Cn2c(-c3ccccc3)cn(-c3ccc(C)cc3)c2=O)cc1	CHOP inh 72
CC1CN(c2ccc(NC(=S)Nc3ccc(N4CC(C)OC(C)C4)cc3)cc2)CC(C)O1 (stereo unspecified)	M18AAP inhibitor 29
CCCOn1c(OCC(C)C)nc2ccccc2c1=O	CHOP inh 72.8
CC1(C)Cc2c(cnn2-c2ccccc2)-c2c1c1ccccc1n2CC(O)CCl (stereo unspecified)	CHOP inh 94.0
CCOC(=O)/C=c1\s/c(=C\c2ccc3c(c2)OCCO3)c(=O)n1CC(=O)NCC1CCCO1 (stereo unspecified)	CHOP inh 86
O=C(CCN1C(=O)/C(=C/c2ccco2)SC1=S)Nc1ccc(C(=O)O)c(O)c1	M18AAP inhibitor 28.4 (no result: CHOP inh, p97 ATPase inh)
O=C(COC(=O)c1ccc([N+](=O)[O-])o1)NCc1ccc2c(c1)OCO2	none (no result: CHOP inh, p97 ATPase inh, HCV NS3 hel inh, M18AAP inhibitor)
O=C1C=C(O)CC(c2ccco2)C1 (stereo unspecified)	none
CCCCNC(=O)C1Cc2cc(S(=O)(=O)N3CCCC3)ccc2N1C(C)=O (stereo unspecified)	none (no result: CHOP inh, p97 ATPase inh)
Cc1cc(C)c(C)c(OCCCCn2cnc3ccccc3c2=O)c1	CHOP inh 91
CCOc1ccc(-c2c(=O)n(OCc3ccc([N+](=O)[O-])cc3)c3ccccc3[n+]2[O-])cc1	UPR XBP1 act 36
COc1ccc(CC(=O)N/N=C(\C)c2cccs2)cc1	none (no result: CHOP inh, p97 ATPase inh)
Cc1ccccc1N=CC1=C(O)c2ccccc2C1=O	CHOP inh 78
Cc1ccc(OCc2n[nH]c(=S)n2-c2ccc(Cl)cc2)cc1	none (no result: CHOP inh, p97 ATPase inh)
CCOC(=O)C1CCN(CC(O)COc2ccc(C(C)(C)CC)cc2)CC1 (stereo unspecified)	CHOP inh 92.6

Bioassay records from PubChem BioAssay.
